ANO1 activ – mouse TMEM16A channel activation, primary screen; AID 623877; B-score at 10 µM; 0.3% of 340,000 active; HEK293 TMEM16A/YFP-H148Q/I152L, iodide quench fluorescence; hits give low values;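 active means fluorescence-ratio B-score plate-corrected deviation score at least 3 library SD below zero, with starting fluorescence score within 5 deviations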;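 further: channel opened by trigger with iodide after compound preincubation; score built on the fluorescence ratio of max minus min over baseline; more negative score means more quench and so TMEM16A activation or potentiation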
Target sequence (Q8BHY3 whole entry, looked up): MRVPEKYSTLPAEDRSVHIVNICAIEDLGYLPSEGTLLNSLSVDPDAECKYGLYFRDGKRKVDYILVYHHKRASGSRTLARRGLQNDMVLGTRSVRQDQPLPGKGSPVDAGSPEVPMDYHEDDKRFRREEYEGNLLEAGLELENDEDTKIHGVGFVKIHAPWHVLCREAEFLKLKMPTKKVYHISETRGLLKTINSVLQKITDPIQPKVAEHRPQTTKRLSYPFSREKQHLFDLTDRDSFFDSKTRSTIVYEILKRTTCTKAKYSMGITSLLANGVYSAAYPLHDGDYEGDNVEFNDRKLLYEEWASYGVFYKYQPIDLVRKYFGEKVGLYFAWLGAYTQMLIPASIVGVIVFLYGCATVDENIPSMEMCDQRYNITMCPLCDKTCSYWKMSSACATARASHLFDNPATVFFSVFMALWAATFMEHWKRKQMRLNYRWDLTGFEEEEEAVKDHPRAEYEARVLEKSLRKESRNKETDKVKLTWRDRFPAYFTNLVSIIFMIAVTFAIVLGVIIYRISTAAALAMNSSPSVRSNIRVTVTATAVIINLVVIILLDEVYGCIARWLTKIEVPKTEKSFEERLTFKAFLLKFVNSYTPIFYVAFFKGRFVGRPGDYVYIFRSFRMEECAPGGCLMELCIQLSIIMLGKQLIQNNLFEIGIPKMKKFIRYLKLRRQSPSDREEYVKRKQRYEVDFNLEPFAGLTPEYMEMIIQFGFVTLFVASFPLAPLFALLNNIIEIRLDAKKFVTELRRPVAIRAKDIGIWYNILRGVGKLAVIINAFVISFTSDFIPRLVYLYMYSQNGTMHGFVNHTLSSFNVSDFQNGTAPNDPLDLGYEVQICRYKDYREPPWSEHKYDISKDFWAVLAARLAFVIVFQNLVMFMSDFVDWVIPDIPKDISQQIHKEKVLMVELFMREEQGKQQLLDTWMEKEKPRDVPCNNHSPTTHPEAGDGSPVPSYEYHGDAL
MC4R antagonist – blocks human MC4R cAMP signaling | P32245 | MC4R-expressing cells, MTII-stimulated cAMP, LANCE TR-FRET | inhibition, % at 6.5 µM | 0.48% of 360,000 active;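 active means inhibition above its plate's cutoff, the mean of tested wells on that plate plus 3 SD, cut at about 29% in these data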;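 further: 0% = Melanotan II alone and 100% = Melanotan II plus saturating MCL0020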
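system = U2OS cells with stable human MC4R expression | also added = Melanotan II challenge after compound preincubation | dosing = one concentration, 6.5 µM nominal | incubation = compound 30 min, challenge 1 h, detection 1 h | measured by = TR-FRET with Eu-cAMP and labeled anti-cAMP, 671 nm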
ANO1 block – mouse TMEM16A channel inhibition, primary screen; Q8BHY3; HEK293 TMEM16A/YFP iodide influx fluorescence, ionomycin; normalized B-score (activity score, 25-100; higher = stronger inhibition) at 10 µM; 1.2% of 310,000 active; AID 588511;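 active means ratio plate-corrected score three or more library SD toward inhibition, starting fluorescence score within five deviations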;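 further: score derived from kinetic fluorescence span divided by baseline fluorescence per well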
CSC inhib – blocks cancer stem cells. cancer stem cell-like cells viability, luminescence. inhibition, % at 7.5 µM. 1.1% of 300,000 active; in the data active means inhibition above about 75%; tested in HMLE shEcad cells
Beta apoptosis – blocks beta cell apoptosis. INS-1E cytokine-induced death, ATP luminescence, 48 h; percent of positive-control rescue, neutral wells zero. protection from apoptosis, % (no concentration beside the values). 0.8% of 300,000 active;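 active means Every replicate reaches about 75%, or at least half do and their mean reaches it too, limit read from the data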;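 further: 0% = cytokine-treated negative control wells and 100% = positive control rescue; higher means more ATP so stronger rescue from cytokine killing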
MC4R ag barr – agonists of human melanocortin 4 receptor (MC4R) beta-arrestin; P32245; U2OS MC4R beta-arrestin complementation, luminescence; percent of melanotan II response, DMSO zero; activation, % at 8.9 µM; 0.98% of 360,000 active;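 active means activation above a per-plate cutoff, the mean activation of sample wells on that plate plus 3 SD, cut at about 8% in these data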
TMEM16A reconf – reconfirmed blocker of mouse TMEM16A calcium-activated chloride channel. 39% of 2,300 active. HEK293 TMEM16A/YFP-H148Q, iodide quench fluorescence; ionomycin added to raise cell calcium. shares compounds with ANO1 block. inhibition, % at 10 µM;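 active means mean duplicate percent inhibition, scaled so buffer wells are 0 and the reference blocker 100, over three buffer SD above buffer mean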
HEK293 Ca mobil – calcium mobilization counter-screen hit for TMEM16A inhibitor series | shares compounds with ANO1 block | TMEM16A/YFP HEK293, Fluo4 calcium mobilization | calcium response (% of ionomycin), % at 10 µM | 2% of 2,300 active | AID 652231;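 active means duplicate-averaged calcium signal over 20% of the ionomycin maximum, relative to buffer baseline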;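 further: each well's signal is peak minus trough fluorescence divided by its pre-addition baseline; 0% = buffer wells and 100% = ionomycin wells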
Parental YFP cnt – acts in parental YFP-HEK293 cells lacking TMEM16A, counter-screen; 2,300 tested, under 10 active; YFP ratio F(max-min)/F0 at 10 µM; AID 652233; shares compounds with ANO1 block; iodide YFP quench, ionomycin;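 active means yellow fluorescent protein signal ratio exceeding the buffer control mean by over 5 SD of those controls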;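 further: ratio is mean of duplicate wells from kinetic YFP trace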
ClC-1 rat inh – blocks the rat ClC-1 voltage-dependent chloride channel. shares compounds with ANO1 block. ratio percent, % at 10 µM. CHO ClC-1-YFP, iodide influx fluorescence quench; iodide control reads 0, buffer control 100. 2,300 tested, under 10 active;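 active means duplicate-mean ratio percent above the mean of iodide-only control wells, which defines zero, plus 5 of their SD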;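 further: higher percent means stronger block of ClC-1 iodide influx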
Numbers without * were called inactive; i = inactive; · = no result shown. Rows were chosen to be rich in hits. Some 3.8% of all compounds tested hit in one or more screens of this group.

SMILES	ANO1 activ	MC4R antagonist	ANO1 block	CSC inhib	Beta apoptosis	MC4R ag barr	TMEM16A reconf	HEK293 Ca mobil	Parental YFP cnt	ClC-1 rat inh
O=C(Cn1nc(C(=O)O)c2ccccc2c1=O)Nc1cccc(S(=O)(=O)N2CCCCCC2)c1	i	11.4	·	-8.4	2.4	-1.5	·	·	·	·
Cc1ccccc1Nc1nc(NCc2ccco2)c2ccccc2n1	i	-0.8	25*	22.0	36.7	0.8	32.0%*	i	-1.17	-7.0
Cc1cc(Br)ccc1NC(=O)CN(C)C(=O)C1CCN(c2ncnc3sc(C)c(C)c23)CC1	i	6.4	·	·	·	-0.9	·	·	·	·
CC1=CC(C)(C(Cl)(Cl)Cl)C(C)=CC1=NO (centres undefined)	·	14.9	·	·	·	1.2	·	·	·	·
O=c1[nH]cnc2c1sc1nc(-c3ccccc3)c3c(c12)CCCC3	i	-4.2	i	-4.3	-4.9	0.5	·	·	·	·
CCOC(=O)c1c(C)[nH]c(C(=O)C(C)Sc2ccc(Cl)cc2)c1C (centres undefined)	i	-0.7	25*	8.5	1.9	2.8	32.5%*	i	-1.02	-20.5
CC(C)c1ccc(C(C)NC(=S)NC2CCCCC2)cc1 (centres undefined)	i	9.0	25*	-12.1	17.4	2.7	25.5%*	i	-1.01	-2.0
Clc1ccc(-c2csc3ncnc(Cl)c23)cc1	i	6.2	i	-1.7	·	-0.8	·	·	·	·
O=C(CSc1nnc(CNC(=O)c2c(F)cccc2Cl)o1)NCc1ccc(F)cc1	i	-2.6	i	15.1	-0.8	1.1	·	·	·	·
CC(C(=O)N1CCN(c2ccccc2)CC1)c1ccc([N+](=O)[O-])cc1 (centres undefined)	i	-8.7	i	-17.9	4.0	-1.4	·	·	·	·
O=S(=O)(NN=C1CCCCCCC1)c1ccccc1	·	15.8	·	·	·	-0.8	·	·	·	·
Cc1c(NC(=O)c2ccc(C(=O)Nc3c(C)n(C)n(-c4ccccc4)c3=O)cc2)c(=O)n(-c2ccccc2)n1C	i	4.0	i	-9.5	-2.6	2.1	·	·	·	·
O=C(Nc1nc(-c2ccccc2)cs1)c1ccccc1NS(=O)(=O)c1ccc(F)cc1	i	19.9	100*	121.2*	90.0*	0.9	78.0%*	i	-1.2	-32.5
O=C(Nc1nc(-c2ccccc2)cs1)c1ccc(=O)[nH]c1	i	3.9	25*	-4.2	-11.9	-1.4	26.5%*	i	-0.841	-7.5
CNC(=O)c1c(NC(=O)c2ccc(S(=O)(=O)N3CCCc4ccccc43)cc2)sc2c1CCN(C)C2	i	17.1	i	76.5*	1.5	0.1	i	i	-0.852	-2.0
CCCCC(Nc1ncnc2ccccc12)C(=O)O (centres undefined)	i	13.1	i	-0.9	-3.0	-1.4	·	·	·	·
O=C(c1ccccc1Cc1ccccc1)N1CCN(S(=O)(=O)c2ccccc2Br)CC1	i	2.5	i	·	6.9	-2.7	·	·	·	·
CCCCn1c(SCc2nc3ccccc3s2)nc2cc(S(N)(=O)=O)ccc21	i	9.2	25*	6.7	3.0	-3.1	i	i	-0.806	-3.0
Cc1cc(Cl)ccc1NC(=O)CCC(=O)N/N=C/c1cc([N+](=O)[O-])ccc1O	i	4.5	i	16.7	17.9	-1.6	·	·	·	·
Cc1[nH]nc(-c2ccc(O)cc2O)c1Oc1ccccc1	i	-12.6	100*	51.0	1.4	0.8	24.0%*	i	-1.12	-19.5
CC(=O)c1ccc(NC(=O)c2ccc(CSc3ccccc3)o2)cc1	i	15.7	100*	-3.2	-2.0	2.2	22.0%*	i	-0.891	-9.0
CSc1ccccc1C(=O)NCC1CCCO1 (centres undefined)	i	5.9	100*	-8.7	0.7	-1.8	i	i	-0.987	-11.5
N#CC(=C(O)COC(=O)c1ccc2c(c1)OCCO2)c1nc2ccccc2[nH]1	i	-1.8	·	·	·	-0.4	·	·	·	·
COc1ccc(C2=NCC(CSc3nnc(-c4ccc5c(c4)OCO5)o3)S2)cc1 (centres undefined)	i	6.0	100*	8.5	-2.1	0.3	i	i	-0.985	-8.0
Nn1c(SCc2ccc(F)cc2)nnc1-c1ccncc1	i	-0.4	i	2.2	-3.5	0.0	·	·	·	·
SMILES	ANO1 activ	MC4R antagonist	ANO1 block	CSC inhib	Beta apoptosis	MC4R ag barr	TMEM16A reconf	HEK293 Ca mobil	Parental YFP cnt	ClC-1 rat inh
Cc1ccc(NC(=S)NCc2cccs2)cc1	i	0.2	i	-5.3	4.8	-1.9	·	·	·	·
OC(COCc1ccccc1)COCc1ccccc1	i	6.8	·	·	·	2.3	·	·	·	·
Cc1ccc2c(c1)[nH]c1c(N3CCN(Cc4ccccc4)CC3)ncnc12	i	7.0	25*	13.1	112.9*	2.0	25.0%*	i	-1.01	-23.5
Oc1ccc(Cc2ccccc2)c2cccnc12	·	1.3	·	·	·	-3.3	·	·	·	·
O=S(=O)(c1ccc(N2CCC(c3ccc(Cl)cc3)=N2)cc1)N(CCO)CCO	i	8.1	i	29.0	-4.5	-1.9	·	·	·	·
Cn1nc(C(F)(F)F)c(/C=N/OC(=O)c2ccccc2)c1Sc1ccc(Cl)cc1	i	-6.2	25*	-6.6	7.2	0.3	i	i	-1.08	-8.5
C#CCOCCOCCOCCNc1nc(N2CCN(C(=O)CCCCCCCCCCNC(=O)[C@H](CCC(=O)O)n3cc(CCCCCN)nn3)CC2)nc(N2CCN(C(=O)CCCCCCCCCCNC(=O)[C@@H]([C@H](C)O)n3cc(C)nn3)CC2)n1	i	8.9	i	9.8	-3.9	-0.5	·	·	·	·
CC(=O)N1C(=O)C(=C2C=C(C)OC(C)=C2)c2ccccc21	i	-3.0	i	-10.3	·	1.1	27.5%*	i	-0.847	0.5
CC(=O)Nc1ccc(NC(=O)c2ccc(CN3CCc4ccccc4C3)cc2)cc1	i	1.2	i	8.1	-2.5	0.5	·	·	·	·
CCCn1c(O)c(CN2CCCCC2)c(C)c(C#N)c1=O	·	2.5	i	-13.9	-2.9	1.6	19.5%*	i	-1.03	-25.5
COc1ccc(-c2cnc(C(O)c3ccc(C(C)(C)C)cc3)[nH]2)cc1 (centres undefined)	·	4.0	·	·	·	2.4	·	·	·	·
CC(NC(=S)NC1CCCCC1)c1ccc(C(C)(C)C)cc1 (centres undefined)	i	-0.6	25*	45.0	99.2*	5.6	i	i	-0.777	2.5
O=c1[nH]c(C2CC2)nc2sc3c(c12)CCCC3	i	5.8	i	-9.5	0.8	0.3	·	·	·	·
